Data published in ChEMBL document CHEMBL2021876, “New pyridobenzoxazepine derivatives derived from 5-(4-methylpiperazin-1-yl)-8-chloro-pyrido[2,3-b][1,5]benzoxazepine (JL13): chemical synthesis and pharmacological evaluation” (J Med Chem, 2012).

Legend:
[1] = In vivo displacement of [3H]Ketanserin from 5HT2A receptor in Sprague-Dawley rat medial-prefrontal cortex at 13.75 mg/kg, ip qd for 28 days by autoradiography relative to control; assay type: functional; conditions: route intraperitoneal
How it was run: (§1)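 Rats (male Sprague-Dawley, N = 8/group) given daily ip injections for 28 days versus vehicle. Brain sections preincubated 1 h RT in 50 mM Tris-HCl pH 7.7, then 1 h RT with 3.0 nM [3H]ketanserin plus 1 μM prazosin and 100 nM tetrabenazine. Nonspecific: 1 μM methysergide. Washes 2 × 30 min ice-cold. Readout fmol/mg tissue as % of control, mean ± SEM.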

[2] = system: Hippocampus; experiment: In vivo displacement of [3H]SCH-23390 from dopamine D1 receptor in Sprague-Dawley rat hippocampus at 13.75 mg/kg, ip qd for 28 days by autoradiography relative to control; assay type: functional; conditions: route intraperitoneal
How it was run: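 Forebrain sections from male Sprague-Dawley rats (N = 8/group) after 28 days of daily ip injections versus vehicle. Incubation 1 h RT in 50 mM Tris-HCl pH 7.4, 120 mM NaCl, 5 mM KCl, 2 mM CaCl2, 1 mM MgCl2 with 1 nM [3H]SCH-23390 and 100 nM ketanserin. Nonspecific: 1 μM cis-flupenthixol. Saturating conditions; fmol/mg tissue, % of control.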

[3] = biological target: T1, D(4) dopamine receptor (Homo sapiens) (UniProt P21917); experiment: Displacement of [3H]-YM09151-2 from human cloned dopamine D4 receptor expressed in insect Sf9 cells at 10^-6 M after 60 mins by liquid scintillation counting
T1 sequence (whole entry): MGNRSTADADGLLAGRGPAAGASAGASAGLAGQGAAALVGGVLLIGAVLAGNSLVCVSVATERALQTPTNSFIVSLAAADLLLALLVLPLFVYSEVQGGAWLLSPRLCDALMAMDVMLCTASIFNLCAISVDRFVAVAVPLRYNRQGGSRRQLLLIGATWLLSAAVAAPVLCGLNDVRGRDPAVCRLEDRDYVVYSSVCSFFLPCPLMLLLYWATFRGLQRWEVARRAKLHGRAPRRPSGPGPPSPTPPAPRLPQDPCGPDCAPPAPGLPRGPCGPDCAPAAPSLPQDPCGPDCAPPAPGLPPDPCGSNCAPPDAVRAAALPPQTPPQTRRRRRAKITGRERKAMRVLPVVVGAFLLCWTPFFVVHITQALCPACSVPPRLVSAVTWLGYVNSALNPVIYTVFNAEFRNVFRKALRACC

[4] = system: Caudate-putamen; experiment: In vivo displacement of [3H]Ketanserin from 5HT2A receptor in Sprague-Dawley rat medial part of caudate putamen at 13.75 mg/kg, ip qd for 28 days by autoradiography relative to control; assay type: functional; conditions: route intraperitoneal; how it was run: as §1
[5] = biological target: Serotonin 1a (5-HT1a) receptor/Adrenergic receptor alpha-1 (Rattus norvegicus) (UniProt P15823+P23944+P43140+P19327); experiment: In vivo displacement of [3H]8-OH-DPAT from 5HT1A receptor in Sprague-Dawley rat nucleus accumbens at 13.75 mg/kg, ip qd for 28 days by autoradiography relative to control; assay type: functional, organism-based; set-up: dose 13.75 mg/kg
How it was run: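 Male Sprague-Dawley rats (200−225 g, N = 8/group) dosed ip once daily for 28 days, vehicle controls, decapitated; 10 μm frozen coronal sections. Preincubation 1 h RT in 50 mM Tris-HCl pH 7.6, 0.1% ascorbic acid, 4 mM CaCl2, 10 μM pargyline; then 1 h RT with 2.0 nM [3H]8-OH-DPAT. Nonspecific: 1 μM 5-HT. Saturating conditions; binding in fmol/mg tissue, % of control, mean ± SEM.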

Clc1ccc2c(c1)N=C(N1CCNCC1)c1cccnc1O2
inhibition in vivo at 13.75 mg/kg [1]: 56%
inhibition in vivo at 13.75 mg/kg [2]: 105%
inhibition [3]: 28%
inhibition in vivo at 13.75 mg/kg [4]: 87%
inhibition [5]: 88%
